The source of these data is ChEMBL document CHEMBL1158679, “Synthetic analogues of irlbacholine: a novel antifungal plant metabolite isolated from Irlbachia alata” (1999).

What all share (assay type): functional
Test [1] has as its system Candida albicans. As to the kind of experiment: Antifungal activity against Candida albicans ATCC 10259 by standard microdilution method. Put shortly: (§1)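 Minimum inhibitory concentration measured by standard broth microdilution in 96-well microplates against the named yeast strain.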
Test [2] concerns Cryptococcus neoformans. As to the kind of experiment: Antifungal activity against Cryptococcus neoformans ATCC 36556 by standard microdilution method. Put shortly:
as §1
For orientation: Dilution methods test growth across graded concentrations, often in twofold steps.

The test system of the next test is Aspergillus fumigatus. As to the kind of experiment: Antifungal activity against Aspergillus fumigatus ATCC 13073 by standard microdilution method. Put shortly:
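MIC read from a 96-well microplate broth microdilution run by the standard method, with Sabouraud dextrose broth as the medium for A. fumigatus ATCC 13073.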

Test [3] relates to Candida albicans. As to the kind of experiment: Antifungal activity against Candida albicans B311 by standard microdilution method. The method, boiled down:
as §1

The subject of test [4] is Candida albicans. Kind of test: Antifungal activity against Candida albicans 572-27 by standard microdilution method. Put shortly: as §1
The subject of test [5] is Cryptococcus neoformans. As to the kind of experiment: Antifungal activity against Cryptococcus neoformans 96-69 by standard microdilution method.

Converted amounts (≈) assume the structure as drawn.

Regarding `O=P(OCCCCCCCCCCCCCCCCOP(=O)(Oc1ccccc1)Oc1ccccc1)(Oc1ccccc1)Oc1ccccc1`, the MIC (in general, the lowest concentration that inhibits growth of the organism) is 125 µg/mL (≈ 173 µM) in the test with Candida albicans [1]; 62.5 µg/mL (≈ 86.5 µM) in the test on Cryptococcus neoformans [2]; over 500 µg/mL in the test with Aspergillus fumigatus; 250 µg/mL (≈ 346 µM) with Candida albicans [3]; 250 µg/mL (≈ 346 µM) with Candida albicans [4]; 125 µg/mL (≈ 173 µM) in the test on Cryptococcus neoformans [5].

Consider `OCCCCCCCCCCCCCCCCO`, for which the MIC against Candida albicans [1] is 125 µg/mL (≈ 484 µM); in the test with Cryptococcus neoformans [2], 62.5 µg/mL (≈ 242 µM); against Aspergillus fumigatus, over 500 µg/mL; against Candida albicans [3], 250 µg/mL (≈ 967 µM); against Candida albicans [4], 250 µg/mL (≈ 967 µM); in the test on Cryptococcus neoformans [5], 62.5 µg/mL (≈ 242 µM).

With `O=P(O)(OCCBr)OCCCCCCCCCCCCCCCCCCCCCCOP(=O)(O)OCCBr`, the MIC is over 500 µg/mL in the test with Candida albicans [1], 500 µg/mL (≈ 698 µM) in the test with Cryptococcus neoformans [2], over 500 µg/mL in the test on Candida albicans [4] and 500 µg/mL (≈ 698 µM) against Cryptococcus neoformans [5].

Consider `CCCCCCCCCCCCCCCCO` [CETYL ALCOHOL], for which the MIC is 125 µg/mL (≈ 516 µM) against Candida albicans [1]; 62.5 µg/mL (≈ 258 µM) against Cryptococcus neoformans [2]; over 500 µg/mL in the test with Aspergillus fumigatus; 250 µg/mL (≈ 1030 µM) in the test with Candida albicans [3]; 250 µg/mL (≈ 1030 µM) in the test on Candida albicans [4]; 125 µg/mL (≈ 516 µM) in the test on Cryptococcus neoformans [5].

For the molecule `C[N+](C)(C)CCOP(=O)(O)OCCCCCCCCCCCCCCCCCl.[Cl-]`, the MIC in the test on Candida albicans [1] turned out to be 0.5 µg/mL; against Cryptococcus neoformans [2], 0.5 µg/mL; against Aspergillus fumigatus, 3.1 µg/mL; with Candida albicans [3] it was 1 µg/mL; against Candida albicans [4] it was 1 µg/mL; with Cryptococcus neoformans [5], 0.5 µg/mL.

On to `O=P(O)(OCCBr)OCCCCCCCCCCCCCCCCOP(=O)(O)OCCBr`, for which the MIC with Candida albicans [1] was 62.5 µg/mL (≈ 98.8 µM); with Cryptococcus neoformans [2], 62.5 µg/mL (≈ 98.8 µM); against Candida albicans [3], 125 µg/mL (≈ 198 µM); against Candida albicans [4], 125 µg/mL (≈ 198 µM); against Cryptococcus neoformans [5] it was 125 µg/mL (≈ 198 µM).

Regarding `C[N+](C)(C)CCOP(=O)([O-])OCCCCCCCCCCCCCCCCCCCCOP(=O)([O-])OCC[N+](C)(C)C`, the MIC against Candida albicans [1] is over 500 µg/mL; in the test on Cryptococcus neoformans [2], 15.6 µg/mL (≈ 24.2 µM); against Candida albicans [4] it was over 500 µg/mL; against Cryptococcus neoformans [5], 15.6 µg/mL (≈ 24.2 µM).

Regarding `CCCCCCCCCCCCCCCCCCCCCCOP(=O)(O)OCC[N+](C)(C)C.[Cl-]`, the MIC in the test with Candida albicans [1] is 500 µg/mL; with Cryptococcus neoformans [2] it was 250 µg/mL; in the test on Candida albicans [3], 500 µg/mL; in the test on Candida albicans [4] it was 500 µg/mL; with Cryptococcus neoformans [5] it was 500 µg/mL.

Regarding `CCCCCCCCCCCCCCCCOP(=O)(O)OCC[N+](C)(C)C.[Cl-]`, the MIC against Candida albicans [1] came out at 0.5 µg/mL; in the test on Cryptococcus neoformans [2], 0.5 µg/mL; with Candida albicans [3] it was 1 µg/mL; in the test on Candida albicans [4], 1 µg/mL; with Cryptococcus neoformans [5] it was 0.5 µg/mL.

As to `C[N+](C)(C)CCOP(=O)([O-])OCCCCCCCCCCCCCCCCCCCCCCCCOP(=O)([O-])OCC[N+](C)(C)C`, the MIC against Candida albicans [1] was 31.2 µg/mL (≈ 44.5 µM); with Cryptococcus neoformans [2] it was 3.9 µg/mL (≈ 5.56 µM); with Candida albicans [3] it was 62.5 µg/mL (≈ 89.2 µM); with Candida albicans [4], 62.5 µg/mL (≈ 89.2 µM); with Cryptococcus neoformans [5], 7.8 µg/mL (≈ 11.1 µM).

Take `C[N+](C)(C)CCOP(=O)(O)OCCCCCCCCCCCCCCCl.[Cl-]`: the MIC in the test with Candida albicans [1] amounted to 7.8 µg/mL; against Cryptococcus neoformans [2], 1 µg/mL; in the test on Candida albicans [3], 7.8 µg/mL; in the test on Candida albicans [4], 3.9 µg/mL; with Cryptococcus neoformans [5] it was 0.5 µg/mL.

In the case of `C[N+](C)(C)CCOP(=O)([O-])OCCCCCCCCCCCCCCOP(=O)([O-])OCC[N+](C)(C)C`, the MIC against Candida albicans [1], with Cryptococcus neoformans [2], against Candida albicans [3], against Candida albicans [4] and in the test with Cryptococcus neoformans [5] was 250 µg/mL (≈ 446 µM) throughout.

As for `OCCCCCCCCCCCCCCCCCCCCCCO`, the MIC against Candida albicans [1], in the test with Cryptococcus neoformans [2], with Aspergillus fumigatus, against Candida albicans [3], in the test with Candida albicans [4] and against Cryptococcus neoformans [5] was over 500 µg/mL throughout.

Take `C[N+](C)(C)CCOP(=O)([O-])OCCCCCCCCCCCCCCCCCCCCCCOP(=O)([O-])OCC[N+](C)(C)C`: the MIC amounted to 1.25 µg/mL (≈ 1.86 µM) in the test on Candida albicans [1]; 0.04 µg/mL (≈ 0.0594 µM) against Cryptococcus neoformans [2]; 0.08 µg/mL (≈ 0.119 µM) with Aspergillus fumigatus; 1 µg/mL (≈ 1.49 µM) with Candida albicans [3]; 1 µg/mL (≈ 1.49 µM) in the test with Candida albicans [4]; 0.5 µg/mL (≈ 0.743 µM) against Cryptococcus neoformans [5].

For the molecule `O=P(OCCCCCCCCCCCCCCCCCCCCCCOP(=O)(Oc1ccccc1)Oc1ccccc1)(Oc1ccccc1)Oc1ccccc1`, the MIC with Candida albicans [1] was 125 µg/mL (≈ 155 µM); against Cryptococcus neoformans [2], 125 µg/mL (≈ 155 µM); against Aspergillus fumigatus, over 500 µg/mL; with Candida albicans [3] it was 250 µg/mL (≈ 310 µM); against Candida albicans [4] it was 250 µg/mL (≈ 310 µM); against Cryptococcus neoformans [5] it was 125 µg/mL (≈ 155 µM).

As for `C[N+](C)(C)CCOP(=O)([O-])OCCCCCCCCCCCCCCCCCCOP(=O)([O-])OCC[N+](C)(C)C`, the MIC in the test on Candida albicans [1] is over 500 µg/mL; against Cryptococcus neoformans [2], 500 µg/mL (≈ 811 µM); against Candida albicans [4], over 500 µg/mL; with Cryptococcus neoformans [5], over 500 µg/mL.

`C[N+](C)(C)CCOP(=O)([O-])OCCCCCCCCCCCCCCCCCCCCCCOP(=O)([O-])OCC[N+](C)(C)C.Cl`: the MIC was 1.25 µg/mL in the test with Candida albicans [1]; 0.04 µg/mL against Cryptococcus neoformans [2]; 0.08 µg/mL with Aspergillus fumigatus; 0.5 µg/mL with Candida albicans [3]; 0.5 µg/mL against Candida albicans [4]; 0.5 µg/mL against Cryptococcus neoformans [5].

On to `O=P(O)(O)OCCCCCCCCCCCCCCCCCCCCCCOP(=O)(O)O`, for which the MIC with Candida albicans [1] was 250 µg/mL (≈ 497 µM); in the test with Cryptococcus neoformans [2] it was 62.5 µg/mL (≈ 124 µM); against Aspergillus fumigatus, over 500 µg/mL; with Candida albicans [3], 250 µg/mL (≈ 497 µM); in the test on Candida albicans [4] it was 250 µg/mL (≈ 497 µM); against Cryptococcus neoformans [5], 125 µg/mL (≈ 249 µM).

As to `C[N+](C)(C)CCOP(=O)([O-])OCCCCCCCCCCCCCCCCOP(=O)([O-])OCC[N+](C)(C)C`, the MIC against Candida albicans [1] worked out at 125 µg/mL (≈ 212 µM); with Cryptococcus neoformans [2], 125 µg/mL (≈ 212 µM); against Aspergillus fumigatus it was 25 µg/mL (≈ 42.5 µM); in the test on Candida albicans [3], 250 µg/mL (≈ 425 µM); with Candida albicans [4], 125 µg/mL (≈ 212 µM); against Cryptococcus neoformans [5], 125 µg/mL (≈ 212 µM).

Regarding `C[N+](C)(C)CCOP(=O)([O-])OCCCCCCCCCCCCOP(=O)([O-])OCC[N+](C)(C)C`, the MIC against Candida albicans [1] came to 500 µg/mL (≈ 939 µM); in the test with Cryptococcus neoformans [2], 250 µg/mL (≈ 469 µM); against Candida albicans [3] it was 500 µg/mL (≈ 939 µM); against Candida albicans [4] it was 500 µg/mL (≈ 939 µM); against Cryptococcus neoformans [5] it was 250 µg/mL (≈ 469 µM).

On to `CCCCCCCCCCCCCCCCOP(=O)(O)O` [HEXADECYL DIHYDROGEN PHOSPHATE], for which the MIC against Candida albicans [1] was 250 µg/mL; in the test with Cryptococcus neoformans [2], 62.5 µg/mL; with Aspergillus fumigatus, over 500 µg/mL; in the test on Candida albicans [3], 250 µg/mL; against Candida albicans [4] it was 125 µg/mL; with Cryptococcus neoformans [5], 62.5 µg/mL.

Regarding `O=P(O)(O)OCCCCCCCCCCCCCCCCOP(=O)(O)O`, the MIC against Candida albicans [1] is 125 µg/mL (≈ 299 µM); in the test with Cryptococcus neoformans [2] it was 62.5 µg/mL (≈ 149 µM); in the test on Aspergillus fumigatus it was over 500 µg/mL; with Candida albicans [3] it was 250 µg/mL (≈ 598 µM); in the test on Candida albicans [4], 250 µg/mL (≈ 598 µM); in the test on Cryptococcus neoformans [5] it was 125 µg/mL (≈ 299 µM).
